Reference: ChEMBL document CHEMBL1177808, “Benzofuran-substituted urea derivatives as novel P2Y(1) receptor antagonists” (Bioorg Med Chem Lett, 2010)

Legend:
P2Y purinoceptor 1 [1] = biological target: T1, P2Y purinoceptor 1 (Homo sapiens, UniProt P47900); assay: Displacement of [33P]2-MeS-ADP from human P2Y1 receptor expressed in human U2OS cells by scintillation counting; format: cell-based
How it was run: (§1)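 Membranes from BacMam-transduced U2OS cells expressing human P2Y1, 0.5 µg prebound to 0.5 mg WGA-SPA beads. Radioligand 150 pM [33P]-2-MeS-ADP in 15 mM Hepes, 145 mM NaCl, 0.1 mM MgCl2, 5 mM EDTA, 5 mM KCl, with test compound dilutions or DMSO. Incubated 1 h at room temperature, centrifuged at 2000g, SPA counts read. At least three determinations.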

P2Y purinoceptor 1 [2] = biological target: T1, P2Y purinoceptor 1; assay: Antagonist activity at P2Y1 expressed in HEK293 cells by FLIPR assay; format: functional, cell-based
How it was run: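 HEK-293 MSRII cells (endogenous P2Y1) grown in DMEM/F12 with 10% FBS, plated 20,000/well, cultured 48 h. Loaded with calcium 3 dye in HBSS pH 7.4 plus 2.5 mM probenecid, 1 h, 37 °C. Calcium flux read on FLIPR; IC50 from non-linear regression; at least three determinations.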

Platelet [3] = assay: Inhibition of ADP-mediated alpha granule release in human platelet assessed as inhibition of P-selectin expression at 10 uM by flow cytometry; format: functional
How it was run: (§2)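 Human PRP from drug-free volunteers (EDTA 10 mM, 300g 4 min), diluted 1:50 in Hepes-modified Tyrode's buffer pH 7.4. Compound or DMSO added, then immediately ADP 300 nM for 5 min. PE-anti-CD62P for 15 min, fixed 30 min in 2% paraformaldehyde, P-selectin read by flow cytometry.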

P2Y purinoceptor 1 [4] = biological target: T1, P2Y purinoceptor 1; assay: Displacement of [33P]2-MeS-ADP from human P2Y1 receptor expressed in human U2OS cells at 10 uM by scintillation counting; format: cell-based; how it was run: as §1
Platelet [5] = assay: Inhibition of ADP-mediated alpha granule release in human platelet assessed as inhibition of P-selectin expression by flow cytometry; format: functional, cell-based; how it was run: as §2

T1 sequence (P47900 whole entry): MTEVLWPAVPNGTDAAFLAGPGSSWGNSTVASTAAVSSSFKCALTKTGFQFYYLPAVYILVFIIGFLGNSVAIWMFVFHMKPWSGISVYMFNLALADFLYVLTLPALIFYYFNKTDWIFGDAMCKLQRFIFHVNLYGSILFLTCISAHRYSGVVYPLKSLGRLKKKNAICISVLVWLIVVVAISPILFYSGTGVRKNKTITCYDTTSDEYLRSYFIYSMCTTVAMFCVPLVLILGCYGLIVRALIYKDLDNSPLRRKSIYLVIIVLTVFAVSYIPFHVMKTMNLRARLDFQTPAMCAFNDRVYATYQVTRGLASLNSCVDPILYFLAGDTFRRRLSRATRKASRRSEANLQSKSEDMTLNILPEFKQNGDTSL

SMILES | Ki (P2Y purinoceptor 1 [1]) [nM] | IC50 (P2Y purinoceptor 1 [2]) [nM] | inhibition at 10 µM (Platelet [3]) [%] | inhibition (P2Y purinoceptor 1 [4]) [%] | IC50 (Platelet [5]) [nM]
CC(C)c1ccccc1-c1cc2cccc(NC(=O)Nc3ccc(Cl)cc3)c2o1 | 760 | 2000 | – | – | –
CC(C)(C)c1ccccc1-c1cc2cccc(NC(=O)Nc3ccc(OC(F)(F)F)cc3)c2o1 | 400 | 4000 | – | – | –
CC(C)c1ccccc1-c1cc2cccc(NC(=O)Nc3ccc(OC(F)(F)F)cc3)c2o1 | 600 | 4000 | 49 | – | –
CCCCCc1ccc(NC(=O)Nc2cccc3cc(-c4ccccc4C(C)C)oc23)cc1 | 140 | 630 | – | – | –
O=C(Nc1ccc(OC(F)(F)F)cc1)Nc1cccc2cc(-c3ccccc3C(F)(F)F)oc12 | 2500 | 6300 | – | – | –
CCCCOc1ccc(NC(=O)Nc2cccc3cc(-c4ccccc4C(C)C)oc23)cc1 | 640 | 2000 | – | – | –
CC(C)Oc1ccccc1-c1cc2cccc(NC(=O)Nc3ccc(OC(F)(F)F)cc3)c2o1 | – | > 25000 | – | – | –
O=C(Nc1ccc(OC(F)(F)F)cc1)Nc1cccc2cc(-c3ccccc3Cl)oc12 | – | > 25000 | – | – | –
CC(C)c1ccccc1-c1cc2cccc(NC(=O)Nc3ccc(N(C)C)cc3)c2o1 | – | 15800 | – | – | –
CC(C)c1ccccc1-c1cc2cccc(NC(=O)Nc3cccc(C(F)(F)F)c3)c2o1 | – | 5000 | – | 60 | –
CC(C)c1ccccc1-c1cc2cccc(NC(=O)Nc3ccc(C(C)(C)C)cc3)c2o1 | – | 1300 | 100 | 72 | 300
Cc1ccc(NC(=O)Nc2cccc3cc(-c4ccccc4C(C)C)oc23)cc1C(F)(F)F | – | 1600 | 79 | 69 | –
O=C(Nc1ccc(OC(F)(F)F)cc1)Nc1cccc2cc(-c3cccc(C(F)(F)F)c3)oc12 | – | > 25000 | – | – | –
